Activity calls are given as the source filed them. The rule behind the calls is not given here.

Assay [1] concerns Cryptosporidium parvum. As to the kind of experiment: Anticryptosporidial activity against Cryptosporidium parvum infected TCR alpha deficient-mouse assessed as prevention of oocyst shedding at 20 mg/kg/day after 7 days. The format is functional. The method in brief:
(§1)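 Seven-day-old TCR-α-deficient mice were gavaged with 2 × 10^4 oocysts, and infection was confirmed in feces one week later. Treatment ran for 7 days: 20 or 134 mg/kg once daily, or 16 mg/kg twice daily. Controls received PBS. Seven days after treatment, fecal smears were stained with carbol fuchsin and scored for oocysts (×400). Ileal and cecal H&E sections were scored 0–2. Shedding was compared by Fisher's exact test.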

Assay [2] deals with Cryptosporidium parvum. Kind of assay: Anticryptosporidial activity against Cryptosporidium parvum infected TCR alpha deficient-mouse assessed as prevention of oocyst shedding at 134 mg/kg/day after 7 days. Format: functional. The method in brief:
as §1

Assay [3] deals with Cryptosporidium parvum. As to the kind of experiment: Prevention of Cryptosporidium parvum infection in TCR alpha deficient-mouse pretreated with 50 mg/kg/day, po for 2 days prior to oocyst infection and continued for 5 days. Format: functional, organism-based. The essentials: (§2)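 Suckling TCR-α-deficient mice (6–8 per group) were treated once daily for 2 days, challenged with 2 × 10^4 oocysts, and treated for 5 more days at the same dose (20 or 50 mg/kg). Controls received PBS. Fecal oocyst shedding was checked 10 days after treatment by carbol fuchsin smear. Ileal and cecal H&E sections were scored 0–2 and analyzed by Fisher's exact test and ANOVA.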

Assay [4] has as its system Cryptosporidium parvum. As to the kind of experiment: Effect on infection of HCT8 cells by Cryptosporidium parvum […] isolated from mouse treated with 134 mg/kg/day for 7 days assessed as viability of […]. Format: functional, organism-based. The essentials:
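Oocysts were recovered from TCR-α-deficient mice that had been infected, then treated with 134 mg/kg once daily for 7 days. Viability was judged by whether the oocysts could establish infection in an HCT-8 cell monolayer in vitro.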

The test system of assay [5] is Mus musculus. As to the kind of experiment: Activity of intestinal epithelial SSAT in Swiss-Webster mouse at […], ip after 72 hrs. Format: functional. The method in brief: (§3)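 Intestinal homogenates came from Swiss-Webster mice given CGC-11157 once daily (20 mg/kg p.o. or 2 mg/kg i.p.) and killed at 48, 72 or 96 h. SSAT was measured as [1-14C]acetyl-CoA incorporation into monoacetylspermine in Bicine (pH 8.0), with 16.5 μM labeled plus 1 mM acetyl-CoA, 2 mM spermine and 100 μg protein, 60 min at 37°C. Products were bound on cellulose phosphate discs and counted. Results are in nmol/min/mg protein ± SD.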

Assay [6] relates to Mus musculus. As to the kind of experiment: Activity of intestinal epithelial ODC in Swiss-Webster mouse at 0.2 mg, ip after 48 hrs. Format: functional. The method in brief:
(§4)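 Swiss-Webster mice were dosed with CGC-11157 once daily at 20 mg/kg p.o. by feeding needle or 2 mg/kg i.p. They were killed at 48, 72 or 96 h. Intestines were washed in PBS (pH 6.7) and homogenized on ice in 40 mM Tris-HCl (pH 6.7). ODC was measured as 14CO2 trapped from L-[14C]ornithine in 0.2 M acetate (pH 6.5), 60 μM pyridoxal phosphate, 3 mg/ml BSA and 125 μg protein, 30 min at 37°C. Results are in nmol/min/mg protein ± SD.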

In assay [7] the test system is Mus musculus. Kind of assay: Ratio of intestinal epithelial ODC activity to SSAT activity in Swiss-Webster mouse at 0.2 mg, ip after 96 hrs. Format: functional. The essentials:
(§5)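 The ratio was calculated from ODC (14CO2 release from [14C]ornithine) and SSAT (acetylation of spermine by [14C]acetyl-CoA) specific activities. Both were measured in intestinal homogenates from Swiss-Webster mice dosed once daily with CGC-11157 p.o. or i.p. and sampled at 48, 72 or 96 h.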

Assay [8] relates to Mus musculus. As to the kind of experiment: Activity of intestinal epithelial SSAT in Swiss-Webster mouse at […], ip after 96 hrs. Format: functional. The method in brief: as §3
Assay [9] concerns Cryptosporidium parvum. Kind of assay: Prevention of Cryptosporidium parvum infection in TCR alpha deficient-mouse pretreated with 20 mg/kgday, po for 2 days prior to oocyst infection and continued for 5 days. Conditions: dose 20 mg/kg. Format: functional. The method in brief: as §2
The test system of assay [10] is Mus musculus. Kind of assay: Ratio of intestinal epithelial ODC activity to SSAT activity in Swiss-Webster mouse at 2 mg, po after 96 hrs. Format: functional. The essentials: as §5
Assay [11] concerns Mus musculus. Kind of assay: Ratio of intestinal epithelial ODC activity to SSAT activity in Swiss-Webster mouse at 2 mg, po after 72 hrs. The format is functional. The method in brief:
as §5

Assay [12] has as its system Mus musculus. As to the kind of experiment: Activity of intestinal epithelial ODC in Swiss-Webster mouse at 0.2 mg, ip after 72 hrs. Format: functional. The essentials: as §4
Assay [13] relates to Mus musculus. Kind of assay: Activity of intestinal epithelial ODC in Swiss-Webster mouse at […], ip after 96 hrs. Format: functional. The essentials: as §4
Assay [14] relates to Cryptosporidium parvum. Kind of assay: Anticryptosporidial activity against Cryptosporidium parvum infected TCR alpha deficient-mouse assessed as prevention of oocyst shedding at 16 mg/kg twice a day after 7 days. The format is functional. The essentials: as §1
For assay [15], the system named is Mus musculus. As to the kind of experiment: Ratio of intestinal epithelial ODC activity to SSAT activity in Swiss-Webster mouse at 0.2 mg, ip after 48 hrs. Format: functional. The method in brief:
as §5

The subject of assay [16] is Mus musculus. Kind of assay: Activity of intestinal epithelial SSAT in Swiss-Webster mouse at 0.2 mg, ip after 48 hrs. The format is functional. The essentials: as §3
Assay [17] deals with Mus musculus. As to the kind of experiment: Ratio of intestinal epithelial ODC activity to SSAT activity in Swiss-Webster mouse at 2 mg, po after 48 hrs. Format: functional. The essentials: as §5
The subject of assay [18] is Mus musculus. As to the kind of experiment: Ratio of intestinal epithelial ODC activity to SSAT activity in Swiss-Webster mouse at 0.2 mg, ip after 72 hrs. The format is functional. The essentials: as §5

In the case of `NCCCC(N)(C(=O)O)C(F)F` (racemic) [EFLORNITHINE], the Activity in assay [1] was 33%.

For `CCNCCCNC/C=C\CNCCCNCC`, in assay [2], the Activity entry is “Toxic”. The result in assay [3] was Active.

As to `CCNCCCCNCCCCNCCCCNCCCCNC/C=C/CNCCCCNCCCCNCCCCNCCCCNCC`, the outcome in [4] was inactive.

Consider `CCNCCCCNCCCCNCCCCNC/C=C\CNCCCCNCCCCNCCCCNCC`, for which the Activity came to 0.034 nmol/mg/min in [5]; 0.079 nmol/mg/min in assay [6]; 0.04 nmol/mg/min in [8]; 50% in [9]; 0.034 nmol/mg/min in assay [12]; 0.16 nmol/mg/min in assay [13]. Besides, the values for the Activity in [14], in assay [16] and in assay [1] were 50%, 0.081 nmol/mg/min and 50%, respectively. For the same compound, the Ratio turned out to be 4 in assay [7]; 2.9 in [10]; 1.55 in assay [11]; 0.97 in [15]; 0.99 in assay [17]; 1 in [18].

The values are drawn from ChEMBL document CHEMBL1147096, “Activities of DL-alpha-difluoromethylarginine and polyamine analogues against Cryptosporidium parvum infection in a T-cell receptor alpha-deficient mouse model” (2007).
